ChEMBL document CHEMBL5390295, “Isolinderalactone Ameliorates the Pathology of Alzheimer's Disease by Inhibiting the JNK Signaling Pathway” (2023)
Calls of active or inactive are those of the source. No cut-off for these calls is given here.

Tests used:
Mus musculus [1] = assay: Neuroprotective activity in APP/PS1 dE9 double transgenic mouse model assessed as improvement in spatial memory at 5 mg/kg, ip administered once daily for 30 consecutive days […] by morris water maze test; type: functional, organism-based; conditions: time 30.0 day
How it was run: (§1)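 Female APP/PS1 mice, 10 months old, about 30 g, 10 per group. Dosing was intraperitoneal in 1× PBS, once daily for one month (1 or 10 mg/kg test; 5 mg/kg donepezil). WT and untreated APP/PS1 controls got PBS. Morris water maze: training days 1–4, averaged escape latency. Day-5 probe trial ran 60 s with the platform removed, recording platform crossings and time per quadrant. Mean ± SEM.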

Mus musculus [2] = assay: Anti-alzheimer activity in hippocampus of APP/PS1 dE9 double transgenic mouse model assessed as reduction in amyloid beta plaque deposition at 5 mg/kg, ip administered once daily for 30 consecutive days by immunofluorescence staining; type: functional, organism-based; conditions: time 30.0 day
How it was run: (§2)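 Brains from dosed female APP/PS1 mice (10 months) were fixed in 4% paraformaldehyde at 4 °C for 24–48 h, taken through a sucrose gradient and OCT, and cut into 15 μm sections. Sections were permeabilized with 0.3% Triton X-100, blocked in 10% BSA for 1 h, and incubated with primary antibody overnight at 4 °C (1:200). Secondary was 1:500 for 1 h at 25 °C, with DAPI counterstain and confocal imaging, in triplicate.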

Mus musculus [3] = assay: Anti-alzheimer activity against APP/PS1 dE9 double transgenic mouse model assessed as decrease in escape latency at 5 mg/kg, ip administered once daily for 30 consecutive day measured on day 5 by morris water maze test; type: functional, organism-based; conditions: time 30.0 day; how it was run: as §1
Mus musculus [4] = assay: Anti-alzheimer activity in hippocampus of APP/PS1 dE9 double transgenic mouse model assessed as reduction in glial cell aggregation at 5 mg/kg, ip administered once daily for 30 consecutive days by immunofluorescence staining; type: functional, organism-based; conditions: time 30.0 day; how it was run: as §2
Mus musculus [5] = assay: Anti-alzheimer activity against APP/PS1 dE9 double transgenic mouse model assessed as increase in platform crossings at 5 mg/kg, ip administered once daily for 30 consecutive days […] by morris water maze test; type: functional, organism-based; conditions: time 30.0 day; how it was run: as §1
Mus musculus [6] = assay: Anti-alzheimer activity against APP/PS1 dE9 double transgenic mouse model assessed as increase in time spent in the target quadrant at 5 mg/kg, ip administered once daily for 30 consecutive days measured on day 5 by morris water maze test; type: functional, organism-based; conditions: time 30.0 day; how it was run: as §1
Mus musculus [7] = assay: Anti-alzheimer activity in hippocampus of APP/PS1 dE9 double transgenic mouse model assessed as decrease in MDA level at 5 mg/kg, ip administered once daily for 30 consecutive days […]; type: functional, organism-based; conditions: time 30.0 day
How it was run: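 Hippocampal tissue from dosed APP/PS1 mice was lysed in RIPA. SOD activity was read by WST-8/xanthine oxidase formazan kit assay and MDA by lipid peroxidation kit, with absorbance on a microplate reader.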

Mus musculus [8] = assay: Anti-alzheimer activity in hippocampus of APP/PS1 dE9 double transgenic mouse model assessed as increase in SOD content at 5 mg/kg, ip administered once daily for 30 consecutive days by immunofluorescence analysis; type: functional, organism-based; conditions: time 30.0 day
PC-12 [9] = assay: Neuroprotective activity against Abeta1-42 induced rat PC12 cells assessed as effect on Bcl2/Bax ratio level at 1.25 uM preincubated for 0.5 hrs followed by Abeta1-42 induction and measured after 24 hrs by Western blot analysis; type: functional, cell-based; conditions: time 24.5 hrs
How it was run: (§3)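 Aβ1–42 challenge in PC12 cells was 10 μM for 24 h after 3 h pretreatment at 10 μM. SP600125 (1.25 μM) was added 0.5 h before pretreatment where used. Cells were lysed in RIPA and protein measured by BCA. Blotting used PVDF transfer, 5% BSA/TBST block for 2 h, primaries 1:1000 overnight at 4 °C, and HRP secondary for 2 h. Bcl-2/Bax ratio and band intensities were quantified.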

PC-12 [10] = assay: Neuroprotective activity against Abeta1-42 induced rat PC12 cells assessed as effect on cleaved caspase-3 protein level at 1.25 uM preincubated for 0.5 hrs followed by Abeta1-42 induction and measured after 24 hrs by Western blot analysis; type: functional, cell-based; conditions: time 24.5 hrs; how it was run: as §3

SMILES	Activity (Mus musculus [1])	Activity (Mus musculus [2])	Activity (Mus musculus [3])	Activity (Mus musculus [4])	Activity (Mus musculus [5])	Activity (Mus musculus [6])	Activity (Mus musculus [7])	Activity (Mus musculus [8])	Activity (PC-12 [9])	Activity (PC-12 [10])
COc1cc2c(cc1OC)C(=O)C(CC1CCN(Cc3ccccc3)CC1)C2 (stereo not given)	Active	Active	Active	Active	Active	Active	Active	Active		
O=C1c2ccccc2-c2n[nH]c3cccc1c23									inactive	inactive
